From ChEMBL document CHEMBL1909506, “Synthesis and anti-tumor activities of N'-benzylidene-2-(4-oxothieno[2,3-d]pyrimidin-3(4H)-yl)acetohydrazone derivatives” (Bioorg Med Chem Lett, 2011)
pIC50: −log10 of the molar value. Calls of active or inactive are those of the source. The calls are words filed in the database; no cut-off is given here.

How the values were obtained:
A549 [1] = assay: Cytotoxicity against human A549 cells assessed as growth inhibition at 20 uM after 48 hrs by MTT assay; format: functional; details: for inhibition of growth at 20 µM: A549, 48 h, read-out: GI
In short: (§1)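 Single-concentration screen at 20 µM. Cell growth inhibition read by standard MTT assay after 48 h treatment and expressed as inhibition ratio.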

HeLa [2] = assay: Cytotoxicity against human HeLa cells assessed as growth inhibition at 20 uM after 48 hrs by MTT assay; format: functional; details: for inhibition of growth at 20 µM: read-out: GI; in short: as §1
MDA-MB-231 [3] = assay: Cytotoxicity against human MDA-MB-231 cells assessed as growth inhibition at 20 uM after 48 hrs by MTT assay; format: functional; details: for inhibition of growth at 20 µM: MDA-MB-231, 48 h, read-out: GI; in short: as §1
[4] = biological target: Induced myeloid leukemia cell differentiation protein Mcl-1 (Homo sapiens) (UniProt Q07820); assay: Inhibition of mouse/human MCL1 expressed in Escherichia coli BL21 at 1 uM to 50 uM using FAM-labeled Bid-BH3 as tracer by fluorescence polarization assay
HeLa [5] = assay: Induction of apoptosis in human HeLa cells assessed as increase in level of cleaved caspase-3 at 20 uM after 12 hrs by immunoblotting; format: functional, cell-based
HeLa [6] = assay: Induction of apoptosis in human HeLa cells assessed as sub-diploid DNA content at 20 uM after 24 hrs using PI staining by flow cytometry (reference value: 6%); format: functional
MDA-MB-231 [7] = assay: Cytotoxicity against human MDA-MB-231 cells assessed as growth inhibition after 48 hrs by MTT assay; format: functional, cell-based; details: for pIC50: MDA-MB-231, 48 h
In short: (§2)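 Dose-response MTT assay, 48 h exposure. Compounds run at multiple concentrations; IC50 taken as the concentration giving 50% growth inhibition. HEK-293T (human embryonic kidney cells transformed with adenovirus 5 DNA and SV40 large T-antigen) served as the normal-cell model.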

A549 [8] = assay: Cytotoxicity against human A549 cells assessed as growth inhibition after 48 hrs by MTT assay; format: functional, cell-based; details: for pIC50: A549, 48 h; in short: as §2
HeLa [9] = assay: Induction of apoptosis in human HeLa cells assessed as increase in level of cleaved PARP at 20 uM after 12 hrs by immunoblotting; format: functional, cell-based
HEK-293T = assay: Cytotoxicity against human HEK293T cells assessed as growth inhibition after 48 hrs by MTT assay; format: cell-based; in short: as §2
HeLa [10] = assay: Cytotoxicity against human HeLa cells assessed as growth inhibition after 48 hrs by MTT assay; format: functional, cell-based; in short: as §2
[11] = biological target: Induced myeloid leukemia cell differentiation protein Mcl-1 (Homo sapiens) (UniProt Q07820); assay: Inhibition of mouse/human MCL1 expressed in Escherichia coli BL21 at 50 uM using FAM-labeled Bid-BH3 as tracer by fluorescence polarization assay

SMILES	inhibition of growth at 20 µM (A549 [1]) [%]	inhibition of growth at 20 µM (HeLa [2]) [%]	inhibition of growth at 20 µM (MDA-MB-231 [3]) [%]	inhibition [4]	growth inhibition (GI) (A549 [1])	growth inhibition (GI) (HeLa [2])	growth inhibition (GI) (MDA-MB-231 [3])	also measured
O=C(Cn1cnc2sc3c(c2c1=O)CCCCC3)N/N=C/c1ccc(Cl)c(F)c1	43	50	28	inactive	–	–	–	–
Cc1csc2ncn(CC(=O)N/N=C/c3ccc(Cl)c([N+](=O)[O-])c3)c(=O)c12	13	18	13	inactive	–	–	–	–
O=C(Cn1cnc2scc(-c3ccc(Cl)cc3)c2c1=O)N/N=C/c1ccccc1O	48	43	39	inactive	–	–	–	–
Cc1cc(-c2csc3ncn(CC(=O)N/N=C/c4ccccc4O)c(=O)c23)ccc1Cl	35	33	37	inactive	–	–	–	–
O=C(Cn1cnc2sc3c(c2c1=O)CCC3)N/N=C/c1ccccc1O	22	23	36	inactive	–	–	–	–
O=C(Cn1cnc2scc(-c3ccc(Cl)cc3)c2c1=O)N/N=C/c1cccc([N+](=O)[O-])c1	–	–	–	inactive	inactive	inactive	inactive	–
N#Cc1ccc(/C=N/NC(=O)Cn2cnc3sc4c(c3c2=O)CCCCC4)cc1	10	11	14	inactive	–	–	–	–
Cc1csc2ncn(CC(=O)N/N=C/c3ccc(Cl)c(F)c3)c(=O)c12	–	–	–	inactive	inactive	inactive	inactive	–
O=C(Cn1cnc2scc(-c3ccccc3)c2c1=O)N/N=C/c1ccc(Cl)c(F)c1	–	–	–	inactive	inactive	inactive	inactive	–
O=C(Cn1cnc2scc(-c3ccc4ccccc4c3)c2c1=O)N/N=C/c1ccc(Cl)c([N+](=O)[O-])c1	69	69	55	inactive	–	–	–	Activity (HeLa [5]): Active; Activity (HeLa [6]): 20%; growth inhibition (GI) (MDA-MB-231 [7]): Dose-dependent effect; pIC50 (MDA-MB-231 [7]): 4.70; growth inhibition (GI) (A549 [8]): Dose-dependent effect; pIC50 (A549 [8]): 4.89; Activity (HeLa [9]): Active; pIC50 (HEK-293T): < 4.30; pIC50 (HeLa [10]): 4.62; growth inhibition (GI) (HeLa [10]): Dose-dependent effect
O=C(Cn1cnc2scc(-c3ccc(Cl)cc3)c2c1=O)N/N=C/c1ccc(O)c(O)c1	–	–	–	inactive	inactive	inactive	inactive	–
Cc1csc2ncn(CC(=O)N/N=C/c3ccccc3O)c(=O)c12	–	–	30	inactive	inactive	inactive	–	inhibition [11]: 40%
N#Cc1ccc(/C=N/NC(=O)Cn2cnc3scc(-c4ccc5ccccc5c4)c3c2=O)cc1	–	–	–	inactive	inactive	inactive	inactive	–
O=C(Cn1cnc2scc(-c3ccc4ccccc4c3)c2c1=O)N/N=C/c1ccc(O)c(O)c1	–	–	–	inactive	inactive	inactive	inactive	inhibition [11]: 40%
O=C(Cn1cnc2sc3c(c2c1=O)CCCC3)N/N=C/c1ccc(Cl)c([N+](=O)[O-])c1	10	27	38	inactive	–	–	–	–
N#Cc1ccc(/C=N/NC(=O)Cn2cnc3sc4c(c3c2=O)CCC4)cc1	–	–	–	inactive	inactive	inactive	inactive	–
O=C(Cn1cnc2sc3c(c2c1=O)CCCCC3)N/N=C/c1cccc(O)c1	–	–	–	inactive	inactive	inactive	inactive	–
N#Cc1ccc(/C=N/NC(=O)Cn2cnc3scc(-c4ccccc4)c3c2=O)cc1	–	–	–	inactive	inactive	inactive	inactive	–

SMILES	inhibition of growth at 20 µM (A549 [1]) [%]	inhibition of growth at 20 µM (HeLa [2]) [%]	inhibition of growth at 20 µM (MDA-MB-231 [3]) [%]	inhibition [4]	growth inhibition (GI) (A549 [1])	growth inhibition (GI) (HeLa [2])	growth inhibition (GI) (MDA-MB-231 [3])	also measured
O=C(Cn1cnc2scc(-c3ccc(Cl)cc3)c2c1=O)N/N=C/c1ccc(Cl)c(F)c1	–	–	–	inactive	inactive	inactive	inactive	–
O=C(Cn1cnc2sc3c(c2c1=O)CCCC3)N/N=C/c1ccccc1O	18	34	29	inactive	–	–	–	pIC50 (MDA-MB-231 [7]): 4.80; pIC50 (A549 [8]): < 4.30; pIC50 (HEK-293T): < 4.30; pIC50 (HeLa [10]): 4.40
O=C(Cn1cnc2sc3c(c2c1=O)CCCC3)N/N=C/c1ccc(C(F)(F)F)cc1	23	34	30	inactive	–	–	–	–
O=C(Cn1cnc2scc(-c3ccc4ccccc4c3)c2c1=O)N/N=C/c1cccc([N+](=O)[O-])c1	–	–	–	inactive	inactive	inactive	inactive	–
O=C(Cn1cnc2scc(-c3ccc4ccccc4c3)c2c1=O)N/N=C/c1ccc(Cl)c(F)c1	–	–	–	inactive	inactive	inactive	inactive	–
Cc1csc2ncn(CC(=O)N/N=C/c3ccc(C#N)cc3)c(=O)c12	–	–	–	inactive	inactive	inactive	inactive	–
O=C(Cn1cnc2sc3c(c2c1=O)CCCCC3)N/N=C/c1ccc(O)cc1	–	–	–	inactive	inactive	inactive	inactive	–
O=C(Cn1cnc2sc3c(c2c1=O)CCCCC3)N/N=C/c1ccccc1O	29	36	40	inactive	–	–	–	–
N#Cc1ccc(/C=N/NC(=O)Cn2cnc3sc4c(c3c2=O)CCCC4)cc1	–	–	–	inactive	inactive	inactive	inactive	–
O=C(Cn1cnc2scc(-c3ccc4ccccc4c3)c2c1=O)N/N=C/c1ccccc1O	44	22	36	inactive	–	–	–	–
O=C(Cn1cnc2sc3c(c2c1=O)CCC3)N/N=C/c1ccc(Cl)c(F)c1	47	54	29	inactive	–	–	–	–
O=C(Cn1cnc2sc3c(c2c1=O)CCC3)N/N=C/c1cccc(O)c1	–	–	–	inactive	inactive	inactive	inactive	–
N#Cc1ccc(/C=N/NC(=O)Cn2cnc3scc(-c4ccc(Cl)cc4)c3c2=O)cc1	–	–	–	inactive	inactive	inactive	inactive	–
O=C(Cn1cnc2scc(-c3ccccc3)c2c1=O)N/N=C/c1ccccc1O	26	31	30	inactive	–	–	–	–
O=C(Cn1cnc2sc3c(c2c1=O)CCCC3)N/N=C/c1ccc(Cl)c(F)c1	26	41	39	inactive	–	–	–	–
O=C(Cn1cnc2sc3c(c2c1=O)CCC3)N/N=C/c1ccc(Cl)c([N+](=O)[O-])c1	–	34	41	inactive	inactive	–	–	–
O=C(Cn1cnc2sc3c(c2c1=O)CCC3)N/N=C/c1ccc(O)cc1	27	29	25	inactive	–	–	–	–
